Laboratory results reported in ChEMBL document CHEMBL5154634, “A Modular Synthetic Route Involving N-Aryl-2-nitrosoaniline Intermediates Leads to a New Series of 3-Substituted Halogenated Phenazine Antibacterial Agents” (J Med Chem, 2021).
In brackets after ≈: the same amount, converted by molar mass. Activity calls are given as the source filed them. The calls are words filed in the database; no cut-off is given here.

Assays:
[1] = system: Staphylococcus aureus; test: Antibacterial activity against methicillin-resistant Staphylococcus aureus clinical isolate 1 assessed as bacterial growth inhibition; type: functional
[2] = system: Staphylococcus aureus; test: Induction of iron starvation in methicillin-resistant Staphylococcus aureus BAA-1707 biofilms assessed as upregulation of sbnC gene expression at 1/10XMBEC incubated for 4 hrs by RT-qPCR analysis; type: functional
Summary of the method: (§1)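 MRSA BAA-1707 grown in TSB with 0.5% glucose to OD600 ~0.8–1.0, then biofilms formed 20 h at 37 °C statically in gelatin-coated 24-well plates. Biofilms treated 4 h at 37 °C with compound (1 μM or 1/10 MBEC) or DMSO vehicle. RNA extracted; only RIN ≥7 samples used. One-step SYBR RT-qPCR; ΔCT normalised to ptaA. Three independent experiments.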

[3] = system: Staphylococcus aureus; test: Antibacterial activity against methicillin-resistant Staphylococcus aureus 138 assessed as bacterial growth inhibition; type: functional
[4] = system: Staphylococcus aureus; test: Induction of iron starvation in methicillin-resistant Staphylococcus aureus BAA-1707 biofilms assessed as upregulation of MW0695 gene expression at 1/10XMBEC incubated for 4 hrs by RT-qPCR analysis; type: functional; summary of the method: as §1
[5] = system: Staphylococcus epidermidis; test: Bactericidal activity against methicillin-resistant Staphylococcus epidermidis ATCC 35984 planktonic cells assessed as planktonic eradication incubated for 24 hrs followed by incubation for overnight in fresh medium by Calgary biofilm device assay; type: functional
Summary of the method: (§2)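 Calgary biofilm device. Biofilms grown 24 h at 37 °C in TSB with 0.5% glucose, then challenged 24 h with twofold compound dilutions. 20 μL of challenge medium transferred into fresh TSB with 0.5% glucose and incubated overnight at 37 °C. MBC is the concentration with no visible turbidity. At least three independent experiments.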

[6] = system: Enterococcus faecalis; test: Bactericidal activity against […] Enterococcus faecalis OG1RF ATCC 47077 planktonic cells assessed as planktonic eradication incubated for 24 hrs followed by incubation for overnight in fresh medium by Calgary biofilm device assay; type: functional
Summary of the method: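 Calgary biofilm device in BHI. Biofilms grown 24 h at 37 °C and challenged 24 h with twofold compound dilutions. Challenge medium subcultured 1:10 into fresh BHI overnight at 37 °C. MBC is the concentration with no turbidity. At least three independent experiments.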

[7] = system: HepG2; test: Cytotoxicity against human HepG2 cells assessed as reduction in cell viability […] by Alamar blue assay; type: toxicity, cell-based
[8] = Dissociation constant, pKa of the compound at 125 uM by UV-vis spectrophotometric analysis; type: physicochemical; conditions: 125 µM
Summary of the method: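 Compound at 125 μM final in phosphate buffers (KH₂PO₄/Na₂HPO₄) in 1:1 water/methanol, pH 4.07–9.66; ammonium hydroxide added for pH above 9.80. UV-vis scans 200–800 nm to find λmax of phenol and phenolate forms. Absorbance at each λmax plotted against pH.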

[9] = system: HeLa; test: Cytotoxicity against human HeLa cells assessed as reduction in cell viability incubated for 24 hrs by LDH release assay; type: toxicity, cell-based
Summary of the method: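 HeLa cells in DMEM with 10% FBS, treated at 70–80% confluence with 25, 50 and 100 μM for 24 h. LDH in supernatant measured by 30 min reaction at room temperature, then stop solution and absorbance at 490 nm. Controls: 2% Triton X-100 (maximum), medium only, DMSO vehicle. Three independent experiments.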

[10] = system: Enterococcus faecium; test: Antibiofilm activity against methicillin-resistant vancomycin-resistant Enterococcus faecium ATCC 700221 biofilms assessed as biofilm eradication incubated for 24 hrs followed by incubation for 24 hrs in fresh medium by Calgary biofilm device assay; type: functional
Summary of the method: (§3)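 Calgary biofilm device. Mid-log culture diluted 1000-fold in TSB with 0.5% glucose; biofilms grown on pegs 24 h at 37 °C. Pegs washed and challenged with twofold compound dilutions for 24 h at 37 °C, then moved to fresh medium for 24 h. MBEC is the lowest concentration leaving wells non-turbid. At least three independent experiments.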

[11] = system: Mycobacterium tuberculosis; test: Antibacterial activity against Mycobacterium tuberculosis CDC1551 assessed as bacterial growth inhibition incubated for 5 days by luminescence based analysis; type: functional; conditions: CDC1551, 120 h, time 5 day
Summary of the method: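 Bioluminescent Mtb-lux CDC1551 reporter grown in Middlebrook 7H9 with 0.05% Tween 80, 10% OADC and kanamycin to OD600 0.4–0.8, then diluted to OD600 0.02. Added to twofold drug dilutions (0.003–200 μM). Incubated 5 days at 37 °C, 5% CO2. Luminescence read against 1% DMSO and 10 μM rifampicin controls to give % growth inhibition. MIC taken from a modified Gompertz fit.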

[12] = system: Staphylococcus aureus; test: Induction of iron starvation in methicillin-resistant Staphylococcus aureus BAA-1707 biofilms assessed as upregulation of sfaA gene expression at 1/10XMBEC incubated for 4 hrs by RT-qPCR analysis; type: functional; summary of the method: as §1
[13] = system: Staphylococcus aureus; test: Antibiofilm activity against methicillin-resistant Staphylococcus aureus BAA-1707 biofilms assessed as biofilm eradication incubated for 24 hrs followed by incubation for 24 hrs in fresh medium by Calgary biofilm device assay; type: functional; summary of the method: as §3
[14] = system: Staphylococcus aureus; test: Induction of iron starvation in methicillin-resistant Staphylococcus aureus BAA-1707 biofilms assessed as upregulation of MW0695 gene expression at 1 uM incubated for 4 hrs by RT-qPCR analysis; type: functional; summary of the method: as §1
[15] = system: Enterococcus faecalis; test: Antibiofilm activity against Enterococcus faecalis OG1RF ATCC 47077 biofilms assessed as biofilm eradication incubated for 24 hrs followed by incubation for 24 hrs in fresh medium by Calgary biofilm device assay; type: functional
Summary of the method: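 Calgary biofilm device. Biofilms grown 24 h at 37 °C in BHI from mid-log culture diluted 1000-fold. Pegs washed and then challenged 24 h with twofold serial dilutions. Pegs moved to fresh BHI for 24 h recovery. MBEC = lowest concentration leaving no turbidity; at least three independent experiments.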

[16] = system: Staphylococcus epidermidis; test: Antibacterial activity against methicillin-resistant Staphylococcus epidermidis ATCC 35984 assessed as bacterial growth inhibition incubated for 16 hrs by broth microdilution susceptibility test; type: functional
Summary of the method: (§4)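 CLSI broth microdilution with 11 twofold dilutions (0.05–50 μM). About 10^5 cells per well from a log-phase culture. DMSO vehicle up to 0.5% v/v. At least three independent experiments.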

[17] = system: Staphylococcus aureus; test: Antibacterial activity against methicillin-resistant Staphylococcus aureus clinical isolate 2 assessed as bacterial growth inhibition; type: functional
[18] = system: Staphylococcus aureus; test: Induction of iron starvation in methicillin-resistant Staphylococcus aureus BAA-1707 biofilms assessed as upregulation of isdB gene expression at 1 uM incubated for 4 hrs by RT-qPCR analysis; type: functional; summary of the method: as §1
[19] = system: Staphylococcus aureus; test: Antibacterial activity against methicillin-resistant Staphylococcus aureus 156 assessed as bacterial growth inhibition; type: functional
[20] = system: Staphylococcus aureus; test: Bactericidal activity against methicillin-resistant Staphylococcus aureus BAA-44 planktonic cells assessed as planktonic eradication incubated for 24 hrs followed by incubation for overnight in fresh medium by Calgary biofilm device assay; type: functional; summary of the method: as §2
[21] = system: Erythrocyte; test: Hemolytic activity against human RBC at 200 uM measured after 1 hr; type: toxicity, cell-based
Summary of the method: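 2% hRBCs exposed to compound at 200 μM final, added from DMSO stock, for 1 h at 37 °C. Supernatant OD read at 405 nm. Hemolysis normalized between DMSO (0%) and Triton X (100%); three independent experiments.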

[22] = system: Staphylococcus aureus; test: Antibiofilm activity against methicillin-resistant Staphylococcus aureus BAA-44 biofilms assessed as biofilm eradication incubated for 24 hrs followed by incubation for 24 hrs in fresh medium by Calgary biofilm device assay; type: functional; summary of the method: as §3
[23] = system: Staphylococcus aureus; test: Induction of iron starvation in methicillin-resistant Staphylococcus aureus BAA-1707 biofilms assessed as upregulation of sbnC gene expression at 1 uM incubated for 4 hrs by RT-qPCR analysis; type: functional; summary of the method: as §1
[24] = system: Staphylococcus aureus; test: Antibacterial activity against methicillin-resistant Staphylococcus aureus 129 assessed as bacterial growth inhibition; type: functional
[25] = system: J774; test: Cytotoxicity against mouse J774 cells assessed as reduction in cell viability […] by Alamar blue assay; type: toxicity, cell-based
[26] = system: Staphylococcus aureus; test: Induction of iron starvation in methicillin-resistant Staphylococcus aureus BAA-1707 biofilms assessed as upregulation of isdB gene expression at 1/10XMBEC incubated for 4 hrs by RT-qPCR analysis; type: functional; summary of the method: as §1
[27] = system: Enterococcus faecalis; test: Antibacterial activity against Enterococcus faecalis OG1RF ATCC 47077 assessed as bacterial growth inhibition incubated for 16 hrs by broth microdilution susceptibility test; type: functional
[28] = system: Staphylococcus aureus; test: Antibacterial activity against methicillin-resistant Staphylococcus aureus 147 assessed as bacterial growth inhibition; type: functional
[29] = system: Staphylococcus aureus; test: Induction of iron starvation in methicillin-resistant Staphylococcus aureus BAA-1707 biofilms assessed as upregulation of sfaA gene expression at 1 uM incubated for 4 hrs by RT-qPCR analysis; type: functional; summary of the method: as §1
[30] = system: Staphylococcus epidermidis; test: Antibiofilm activity against methicillin-resistant Staphylococcus epidermidis ATCC 35984 biofilms assessed as biofilm eradication incubated for 24 hrs followed by incubation for 24 hrs in fresh medium by Calgary biofilm device assay; type: functional; summary of the method: as §3
[31] = system: Enterococcus faecium; test: Bactericidal activity against methicillin-resistant vancomycin-resistant Enterococcus faecium ATCC 700221 planktonic cells assessed as planktonic eradication incubated for 24 hrs followed by incubation for overnight in fresh medium by Calgary biofilm device assay; type: functional; summary of the method: as §2
[32] = system: Staphylococcus aureus; test: Antibacterial activity against methicillin-resistant Staphylococcus aureus BAA-1707 assessed as bacterial growth inhibition incubated for 16 hrs by broth microdilution susceptibility test; type: functional; summary of the method: as §4
[33] = system: Staphylococcus epidermidis; test: Antibacterial activity against Staphylococcus epidermidis ATCC 12228 assessed as bacterial growth inhibition by broth microdilution method; type: functional
[34] = system: Enterococcus faecium; test: Antibacterial activity against vancomycin-resistant Enterococcus faecium ATCC 700221 assessed as bacterial growth inhibition incubated for 16 hrs by broth microdilution susceptibility test; type: functional
Summary of the method: (§5)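 CLSI broth microdilution with 11 twofold dilutions (0.05–50 μM). Medium was LB for the staphylococci and BHI for VRE 700221. About 10^5 cells per well from a log-phase culture. […] DMSO vehicle up to 0.5% v/v. At least three independent experiments.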

[35] = system: Staphylococcus aureus; test: Antibacterial activity against methicillin-resistant Staphylococcus aureus BAA-44 assessed as bacterial growth inhibition incubated for 16 hrs by broth microdilution susceptibility test; type: functional; summary of the method: as §5

Structure (SMILES): Oc1c(Br)cc(Br)c2nc3ccccc3nc12
- MIC [1]: 1.25 µM (≈ 0.443 µg/mL)
- Activity [2]: Active
- MIC [3]: 1.25 µM (≈ 0.443 µg/mL)
- Activity [4]: Active
- MBC [5]: 25 µM (≈ 8.85 µg/mL)
- MBC [6]: 25 µM (≈ 8.85 µg/mL)
- IC50 [7]: > 100 µM
- pKa [8]: 7.12
- IC50 [9]: > 100 µM
- MBEC [10]: 12.5 µM
- MIC [11]: 13.7 µM (≈ 4.85 µg/mL)
- Activity [12]: Active
- MBEC [13]: 100 µM
- Activity [14]: Active
- MBEC [15]: >200 µM
- MIC [16]: 2.35 µM (≈ 0.832 µg/mL)
- MIC [17]: 1.25 µM (≈ 0.443 µg/mL)
- Activity [18]: Active
- MIC [19]: 1.25 µM (≈ 0.443 µg/mL)
- MBC [20]: 37.5 µM (≈ 13.3 µg/mL)
- Activity [21]: <= 1%
- MBEC [22]: 75 µM
- Activity [23]: Active
- MIC [24]: 1.25 µM (≈ 0.443 µg/mL)
- IC50 [25]: > 100 µM
- Activity [26]: Active
- MIC [27]: 12.5 µM (≈ 4.43 µg/mL)
- MIC [28]: 1.25 µM (≈ 0.443 µg/mL)
- Activity [29]: Active
- MBEC [30]: 50 µM
- MBC [31]: 18.8 µM (≈ 6.66 µg/mL)

Structure (SMILES): Oc1c(Br)ccc2nc3ccccc3nc12
- MIC [32]: 3.13 µM (≈ 0.861 µg/mL)
- MIC [16]: 3.13 µM (≈ 0.861 µg/mL)
- MIC [33]: 6.25 µM (≈ 1.72 µg/mL)
- MIC [34]: 6.25 µM (≈ 1.72 µg/mL)
- MIC [27]: 18.8 µM (≈ 5.17 µg/mL)
- MIC [35]: 3.13 µM (≈ 0.861 µg/mL)
